Test system: HaCaT cells
Experiment: Proliferation of HaCaT keratinocytes, CCK-8
Assay type: cell-based, human
Details: 100 μM, positive control, 72 h, 0.4 % serum
Summary of the method: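 HaCaT keratinocytes, grown at 37 °C in DMEM with 10 % (v/v) FBS, were seeded at 5 × 10^3 cells/well and cultured for 24 h. They were then serum-starved for 24 h in DMEM with 0.4 % serum and exposed to test sample in the same medium for 72 h. After 2 h in 10 % CCK-8, A450 was read. Proliferative activity = (A2−A1)/(A3−A1) × 100 %, against untreated cells and cell-free blank; mean ± SD, n = 3.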

B1: Epidermal growth factor (protein, UniProt P01133 23-1207, looked up)
Pro-epidermal growth factor: PQHWSCPEGTLAGNGNSTCVGPAPFLIFSHGNSIFRIDTEGTNYEQLVVDAGVSVIMDFHYNEKRIYWVDLERQLLQRVFLNGSRQERVCNIEKNVSGMAINWINEEVIWSNQQEGIITVTDMKGNNSHILLSALKYPANVAVDPVERFIFWSSEVAGSLYRADLDGVGVKALLETSEKITAVSLDVLDKRLFWIQYNREGSNSLICSCDYDGGSVHISKHPTQHNLFAMSLFGDRIFYSTWKMKTIWIANKHTGKDMVRINLHSSFVPLGELKVVHPLAQPKAEDDTWEPEQKLCKLRKGNCSSTVCGQDLQSHLCMCAEGYALSRDRKYCEDVNECAFWNHGCTLGCKNTPGSYYCTCPVGFVLLPDGKRCHQLVSCPRNVSECSHDCVLTSEGPLCFCPEGSVLERDGKTCSGCSSPDNGGCSQLCVPLSPVSWECDCFPGYDLQLDEKSCAASGPQPFLLFANSQDIRHMHFDGTDYGTLLSQQMGMVYALDHDPVENKIYFAHTALKWIERANMDGSQRERLIEEGVDVPEGLAVDWIGRRFYWTDRGKSLIGRSDLNGKRSKIITKENISQPRGIAVHPMAKRLFWTDTGINPRIESSSLQGLGRLVIASSDLIWPSGITIDFLTDKLYWCDAKQSVIEMANLDGSKRRRLTQNDVGHPFAVAVFEDYVWFSDWAMPSVMRVNKRTGKDRVRLQGSMLKPSSLVVVHPLAKPGADPCLYQNGGCEHICKKRLGTAWCSCREGFMKASDGKTCLALDGHQLLAGGEVDLKNQVTPLDILSKTRVSEDNITESQHMLVAEIMVSDQDDCAPVGCSMYARCISEGEDATCQCLKGFAGDGKLCSDIDECEMGVPVCPPASSKCINTEGGYVCRCSEGYQGDGIHCLDIDECQLGEHSCGENASCTNTEGGYTCMCAGRLSEPGLICPDSTPPPHLREDDHHYSVRNSDSECPLSHDGYCLHDGVCMYIEALDKYACNCVVGYIGERCQYRDLKWWELRHAGHGQQQKVIVVAVCVVVLVMLLLLSLWGAHYYRTQKLLSKNPKNPYEESSRDVRSRRPADTEDGMSSCPQPWFVVIKEHQDLKNGGQPVAGEDGQAADGSMQPTSWRQEPQLCGMGTEQGCWIPVSSDKGSCPQVMERSFHMPSYGTQTLEGGVEKPHSLLSANPLWQQRALDPPHQMELTQ
modifications: Pro-epidermal growth factor
cell viability (proliferation of HaCaT keratinocytes): 106.76%

Reference: paper PMC11261800 (Heliyon, 2024)
